CASP6 VEID inh – blocks human caspase-6 cleavage activity; P55212; 350,000 tested, 0.53% active; inhibition, % at 12.5 µM; AID 686996; purified caspase-6, Z-VEID-R110 cleavage fluorescence;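 active means mean inhibition across replicates at least about 35%, with every replicate also reaching that limit, limit read from the data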;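 further: 0% = median of neutral control wells and 100% = no fluorescence left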
HCV NS3 hel inh – blocks Hepatitis C virus NS3 helicase unwinding; NS3 helicase DNA unwinding, Cy5 molecular beacon fluorescence; inhibition, % at 10.9 µM; 290,000 tested, 0.56% active; AID 1800;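 active means inhibition above the mean of all tested compounds plus 3 SD, set per campaign, cut at about 35% in these data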;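 further: 0% = DMSO wells and 100% = thioflavine S control wells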
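Control set: DMSO versus 110 µM thioflavine S; Material: NS3 helicase fragment of HCV; Measured by: Cy5 fluorescence at 0 and 60 min, beacon hairpin quenching; Read-out basis: percent inhibition from t60/t0 fluorescence ratio; Times: reaction time 60 min, 25 °C; Repeats: single replicate; Compound dosing: single dose, 10.9 µM nominal final, DMSO 0.8% final.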
DNMT1 block – blocks human DNA methyltransferase DNMT1. P26358. DNMT1 molecular beacon, Hinp1I cleavage, fluorescence. inhibition (reported as % activation of signal), % at 10 µM. 360,000 tested, 0.83% active. AID 588458
NSD2 HMT inh – NSD2 (human) methyltransferase inhibition; NSD2 peptide methylation, AlphaScreen, 120 min; inhibition, % at 12.5 µM; O96028; 310,000 tested, 0.54% active
* marks the source's active call; other numbers are inactive results; . = no result shown. Shown are actives, neighbours in structure and some others; about 1.5% of the full set was active somewhere. Unless noted, no stated cut-off is given here; in the data, active means inhibition above about 50%; inactive means the rest.

SMILES	CASP6 VEID inh	HCV NS3 hel inh	DNMT1 block	NSD2 HMT inh
O=C(COc1ccc(Cl)cc1Br)OCC(=O)c1ccc[nH]1	38*	.	19	1
Cc1ccccc1-n1c(C)cc(/C=N/Nc2ccc([N+](=O)[O-])cn2)c1C	.	5	2	-4
O=C(O)c1cc(S(=O)(=O)Nc2ccc3cn[nH]c3c2)ccc1O	60*	.	-10	3
C[C@@H]1CN([C@@H](C)CO)C(=O)c2cc(NS(=O)(=O)c3ccccc3)ccc2O[C@@H]1CN(C)S(=O)(=O)c1cccs1	2	.	.	.
O=C(Nc1c(-c2ccccc2)[nH][nH]c1=O)c1ccc2c(c1)OCO2	4	.	.	.
Cc1cc(C(=O)O)ccc1-c1ccc(/C=C2\SC(=O)N(CC(=O)Nc3ccc4c(c3)OCO4)C2=O)o1	3	15	101*	5
O=C1OC(c2ccccc2)=N/C1=C\C=C\c1ccco1	56*	21	6	2
CCOC(=O)C1=C(C)NC(C)=C(C(=O)OCC)C1C(=O)OCC(=O)NC(C)c1ccccc1 (stereo not drawn)	46*	.	2	-7
CS(=O)(=O)N1[C@H](C(=O)NCC2CC2)[C@@H](CO)[C@@H]2Cn3c(ccc(-c4ccccc4F)c3=O)[C@@H]21	0	.	.	.
Cc1[nH][nH]c(=O)c1C(c1c(C)[nH][nH]c1=O)c1cn(Cc2ccc(F)cc2)c2ccccc12	.	-14	39	88*
COc1ccc(S(=O)(=O)Nc2cccc3c2O[C@@H](CN(C)S(=O)(=O)c2ccc(OC)cc2)[C@@H](C)CN([C@H](C)CO)C3=O)cc1	0	.	.	.
O=C1c2ccccc2[C@@H]2C[C@@H](O)[C@H](Nc3cccc4ccccc34)CCN12	39*	.	-21	.
CC(C)(C)S(=O)N1Cc2cc(C(=O)O)nc(-c3cccc(-c4cc5ccccc5o4)c3)c2[C@H]1CCO (stereo partly drawn)	36*	.	41	.
CN(/N=C/c1cccnc1)c1cnn(-c2ccc(F)c(Cl)c2)c(=O)c1Cl	.	8	-1	8
CCN1CCN(C2=C(NS(=O)(=O)c3ccc(NC(C)=O)cc3)C(=O)c3ccccc3C2=O)CC1	48*	0	-7	26
COCCN(C(=O)c1cc(-c2ccco2)nc2ccccc12)c1c(N)n(Cc2ccccc2)c(=O)[nH]c1=O	60*	.	22	0
CN(C)C(=O)C[C@H]1C[C@@H]2c3cc(NC(=O)c4ccc5c(c4)OCO5)ccc3O[C@@H]2[C@@H](CO)O1	0	.	.	.
C=CCOc1ccccc1/C=c1\sc2nc(=O)c(C)nn2c1=O	27	17	53*	5
COc1ccc(OC)c(NC(=O)Nc2ccc(O)c3ccccc23)c1	54*	.	-30	6
COc1cccc(/C=N/NC(=O)c2cc3cc([N+](=O)[O-])ccc3s2)c1O	0	8	99*	3
C[C@@H]1CN([C@@H](C)CO)C(=O)c2cc(NC(=O)Nc3cccc4ccccc34)ccc2O[C@H]1CN(C)C(=O)Nc1ccc2c(c1)OCO2	2	.	.	.
COc1cccc(/C=N/NC(=S)NCCc2ccccc2)c1	35*	-7	3	-1
COCCCNC(=O)c1cccn2c(=O)c3cc4ccccc4cc3nc12	3	-15	-2	85*
O=C1NN(c2ccc(Cl)c(Cl)c2)C(=O)/C1=C/c1ccc(-c2ccccc2C(=O)O)o1	37*	32	60*	16
CCc1ccccc1NC(=O)CNC(=O)CCc1nc2sc3c(c2c(=O)[nH]1)CCCC3	36*	.	40	5
SMILES	CASP6 VEID inh	HCV NS3 hel inh	DNMT1 block	NSD2 HMT inh
Cc1cccc(N2CCN(C(=O)C3CCCCC3)CC2)c1C	.	-2	-2	-3
O=C(O)CN1C(=O)/C(=C\c2cc([N+](=O)[O-])ccc2OCc2ccccc2Cl)SC1=S	36*	7	19	.
CCOC(=O)N=Nc1c2ccccc2c2nc3no[nH]c3nc12	25	-4	50*	.
O=C(N[C@H]1CC[C@@H](CCn2cc(C3(O)CCCC3)nn2)O[C@H]1CO)C1CC1	-4	.	.	.
COc1ccc(NC(=O)N(C)C[C@H]2Oc3ncc(-c4ccc(C#N)cc4)cc3C(=O)N([C@H](C)CO)C[C@@H]2C)cc1	0	.	.	.
CCOC(=O)/C(C#N)=C/c1c(N2CCN(c3cccc(Cl)c3)CC2)nc2c(C)cccn2c1=O	53*	-16	-4	.
COc1ccc(NC(=O)N2C[C@@H](O)COC[C@@H]3O[C@@H](CC(=O)N4CCN(C)CC4)CC[C@H]32)cc1	1	.	.	.
Cc1ccc([N+](=O)[O-])cc1NC(=O)CN(C)CCOc1ccccc1	2	-8	-1	-3
COCCNC(=O)C[C@H]1CC[C@@H](NC(=O)NC2CCCCC2)[C@H](CO)O1	13	.	.	.
O=C(O)c1ccc(N2C(=O)CC(N3CCN(c4cccc(Cl)c4)CC3)C2=O)cc1 (stereo not drawn)	2	-4	0	0
COc1cccc(N2[C@@H](CC(C)=O)c3ccccc3S2(=O)=O)c1	7	.	3	.
O=C(N[C@@H]1C=C[C@@H](CC(=O)N2CCCCC2)O[C@@H]1CO)c1cccc(F)c1	-2	.	.	.
O=C(Oc1ccccc1)c1cc(O)c(O)c(O)c1	.	.	5	116*
CCCN1[C@@H]2c3ccc(-c4cccnc4)c(=O)n3C[C@@H]2[C@@H](CO)[C@@H]1C(=O)NCCCN1CCOCC1	-7	.	.	.
CN(C)c1ccc2c(c1)[C@@H]1C[C@@H](CC(=O)NCc3ccccn3)O[C@@H](CO)[C@@H]1O2	40*	.	.	.
CCS(=O)(=O)Nc1ccc2c(c1)C(=O)N(C)C[C@H](OC)[C@H](C)CN(Cc1nccs1)[C@@H](C)CO2	0	.	.	.
Oc1c(Br)cc(/C=N/Nc2ccc(Cl)nn2)cc1Br	13	17	0	3
O=C(O)Cc1ccccc1C(=O)O	.	-5	12	-1
COc1ccc(C2/C(=C(/O)c3ccc(C)cc3)C(=O)C(=O)N2c2ccccn2)cc1 (stereo not drawn)	1	27	0	1
C[C@@H]1CN([C@@H](C)CO)C(=O)c2cc(NC(=O)CCCN(C)C)ccc2O[C@@H]1CN(C)Cc1ccc(C(=O)O)cc1	2	.	.	.
CCCCCCCC/C=C\CCCCCCCC(=O)O	7	.	59*	.
CC(NC(=O)C1C2C=CC(C2)C1C(=O)O)c1ccccc1 (stereo not drawn)	.	-6	1	-4
Cc1ccc(NC2=C(N3CCCCC3)C(=O)c3ccccc3C2=O)cc1	.	-8	-2	51*
O=C1Cc2ccccc2C(=O)N1Cc1cccc(Cl)c1	68*	4	-10	1
CCN(CC)c1ccc(/C=N/NC(=O)Cc2nnc(NC(=O)Nc3ccccc3)s2)cc1	-4	3	50*	3

High-throughput results (PubChem BioAssay)
